Data set [1] has as its system Sarcoma-180. Kind of data set: Antitumor activity against mouse Sarcoma 180 cells allografted in mouse assessed as reduction in tumor growth at 100 mg/kg, ip qd for 8 days measured one day after last treatment relative to control. The data set is classed as functional. The following applies: Sarcoma-180, ip, route intraperitoneal, read-out: TGI. An outline of the steps: (§1)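 Female CD mice (18-20 g) implanted subcutaneously with 3×10^7 Sarcoma 180 tumor cells in the right ventrolateral area. Doses tested were 100, 50, 25 and 12.5 mg/kg.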

The test system of data set [2] is Mus musculus. Kind of data set: Toxicity in mouse allografted with mouse Sarcoma 180 cells assessed as mortality at 100 mg/kg, ip qd for 8 days measured one day after last treatment relative to control. The data set is classed as organism-based. Also on record: dose 100 mg/kg, route intraperitoneal. The following applies: in vivo, 192 h. An outline of the steps:
as §1

For data set [3], the system named is Sarcoma-180. The data set is described as follows: Antitumor activity against mouse Sarcoma 180 cells allografted in mouse assessed as reduction in tumor growth at 50 mg/kg, ip qd for 8 days measured one day after last treatment relative to control. Format: functional. The following applies: Sarcoma-180, ip, route intraperitoneal, read-out: TGI. An outline of the steps:
as §1

For data set [4], the system named is Mus musculus. Kind of data set: Toxicity in mouse allografted with mouse Sarcoma 180 cells assessed as mortality at 25 mg/kg, ip qd for 8 days measured one day after last treatment relative to control. The following applies: in vivo, 192 h. The data set is classed as organism-based. Further details: dose 25 mg/kg, route intraperitoneal. The procedure, abridged: as §1

For data set [5], the system named is Mus musculus. Kind of data set: Toxicity in mouse allografted with mouse Sarcoma 180 cells assessed as mortality at 12.5 mg/kg, ip qd for 8 days measured one day after last treatment relative to control. The following applies: in vivo, 192 h. Format: organism-based. Further details: dose 12.5 mg/kg, route intraperitoneal. An outline of the steps: as §1
In data set [6] the test system is Sarcoma-180. The data set is described as follows: Antitumor activity against mouse Sarcoma 180 cells allografted in mouse assessed as reduction in tumor growth at 12.5 mg/kg, ip qd for 8 days measured one day after last treatment relative to control. Format: functional. The following applies: Sarcoma-180, ip, route intraperitoneal, read-out: TGI. An outline of the steps:
as §1

Data set [7] relates to Mus musculus. Kind of data set: Toxicity in mouse allografted with mouse Sarcoma 180 cells assessed as mortality at 50 mg/kg, ip qd for 8 days measured one day after last treatment relative to control. Further details: dose 50 mg/kg, route intraperitoneal. The following applies: in vivo, 192 h. The data set is classed as organism-based. The procedure, abridged: as §1
Data set [8] has as its system Sarcoma-180. Kind of data set: Antitumor activity against mouse Sarcoma 180 cells allografted in mouse assessed as reduction in tumor growth at 25 mg/kg, ip qd for 8 days measured one day after last treatment relative to control. The data set is classed as functional. The following applies: Sarcoma-180, ip, route intraperitoneal, read-out: TGI. The procedure, abridged:
as §1

In ChEMBL document CHEMBL3244153, “Synthesis of arabinofuranosyl derivatives of 3-deazaguanine” (J Med Chem, 1979) one finds inhibition in vivo and Activity data, which are given here for 5 compounds.

Regarding `Nc1cc2c(ncn2[C@@H]2O[C@H](CO)[C@@H](O)[C@@H]2O)c(=O)[nH]1`, the inhibition in vivo at 100 mg/kg with Sarcoma-180 [1] worked out at 16%. Also, the Activity entry in the data set with Mus musculus [2] is recorded as “Non-toxic”.

With `Nc1cc2c(ncn2[C@H]2O[C@H](CO)[C@@H](O)[C@@H]2O)c(=O)[nH]1`, the inhibition in vivo at 100 mg/kg with Sarcoma-180 [1] was 24.2%. For the same compound, the Activity result in the data set on Mus musculus [2] is reported as “Non-toxic”.

Turning to `Nc1cc2ncn([C@@H]3O[C@H](CO)[C@@H](O)[C@@H]3O)c2c(=O)[nH]1`, the inhibition in vivo at 100 mg/kg with Sarcoma-180 [1] was found to be 5.6%. In the data set with Mus musculus [2], the Activity entry was “Non-toxic”.

Regarding `Nc1cc2ncn([C@H]3O[C@H](CO)[C@@H](O)[C@@H]3O)c2c(=O)[nH]1`, the inhibition in vivo at 100 mg/kg with Sarcoma-180 [1] stood at 0%. Also, the Activity entry with Mus musculus [2] is “Non-toxic”.

As for `Nc1cc2nc[nH]c2c(=O)[nH]1` [DEZAGUANINE], the inhibition in vivo at 100 mg/kg in the data set with Sarcoma-180 [1] worked out at 89.6%. Further, the inhibition in vivo at 50 mg/kg in the data set with Sarcoma-180 [3] came to 74.2%. The Activity result in the data set with Mus musculus [4] is “Non-toxic”; with Mus musculus [5], “Non-toxic”; in the data set on Mus musculus [2] it was “Toxic”; with Mus musculus [7] it was “Non-toxic”. Besides, the inhibition in vivo at 12.5 mg/kg with Sarcoma-180 [6] was 46.2%. Besides, the inhibition in vivo at 25 mg/kg with Sarcoma-180 [8] was 78.2%.
